Assay results: ChEMBL document CHEMBL3259578, “Novel derivatives of 1-cyclohexyl-4-[3-(5-methoxy-1,2,3,4-tetrahydronaphthalen-1-yl)propyl]piperazine (PB28) with improved fluorescent and σ receptors binding properties” (J Med Chem, 2014)
The source made the active and inactive calls. No cut-off for these calls is given here.

Experiments:
[1] = Displacement of [3H]DTG from Wistar Hannover rat liver sigma 2 receptor
[2] = target: Sigma non-opioid intracellular receptor 1 (Cavia porcellus, UniProt Q60492); test: Displacement of (+)-[3H]pentazocine from Dunkin guinea pig brain sigma 1 receptor
[3] = Displacement of [3H]DTG from sigma 2 receptor in human MCF7 cells after 45 mins by FACS analysis; type: cell-based
[4] = Displacement of 2-(6-{1-[3-(4-Cyclohexylpiperazin-1-yl)propyl]-1,2,3,4-tetrahydronaphthalen-5-yloxy}hexyl)-5-dimethylamino-1H-isoindole-1,3(2H)-dione from sigma 2 receptor in human MCF7 cells after 45 mins by FACS analysis; type: cell-based
Method in brief: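 Intact, nonpermeabilized MCF7 cells incubated with competitor at 0.1 nmol/L–10 μmol/L followed by 100 nmol/L fluorescent σ2 tracer for 45 min at 37 °C. Washed twice with PBS, detached with dissociation solution, resuspended in PBS. Flow cytometry at 530 nm band-pass, 10 000 events; IC50 taken from displacement curve.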

[5] = Drug uptake in vesicle of human MCF7 cells at 100 to 500 nM after 45 mins by spinning disk confocal microscopy; type: ADME, cell-based; settings: mcf7, 0.75 h, 0.5 µM
Method in brief: (§1)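 MCF7 cells seeded in chamber slides 24 h ahead, treated 45 min with 100 or 500 nM ligand, fixed in 2% PFA for 30 min at 37 °C, washed with PBS. Spinning-disk confocal imaging, background-corrected; subcellular localization assessed, nuclear signal from pixel intensity profiles. Excitation 405, 488 or 561 nm depending on fluorophore.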

MCF7 [6] = test: Binding affinity to sigma 2 receptor overexpressed in human MCF7 cells assessed as compound internalization by measuring cellular accumulation at 25 nmol/L after 45 mins by flow cytometry in presence of PB28; type: cell-based
[7] = Drug uptake in cytoplasm of human MCF7 cells at 100 to 500 nM after 45 mins by spinning disk confocal microscopy; type: ADME, cell-based; settings: mcf7, 0.75 h, 0.5 µM; method in brief: as §1
MCF7 [8] = test: Cellular uptake in human MCF7 cells at 50 to 100 nM after 20 to 40 mins by spinning disk confocal microscopy; type: ADME, cell-based; settings: mcf7, 0.1 µM
Method in brief: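 Live and fixed MCF7 cells imaged by spinning-disk confocal microscopy from 50 nM ligand onward; intracellular fluorescence intensity followed over time after treatment. Excitation 405 nm […], 488 nm (green) or 561 nm (red channel), according to fluorophore.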

[9] = Drug uptake in nucleus of human MCF7 cells at 500 nM after 45 mins by spinning disk confocal microscopy; type: ADME, cell-based; settings: mcf7, 0.75 h, 0.5 µM; method in brief: as §1
MCF7 [10] = test: Cellular uptake in human MCF7 cells at 25 to 100 nmol/L after 45 mins […]; type: ADME, cell-based; settings: mcf7, 0.75 h
MCF7 [11] = test: Binding affinity to sigma 2 receptor overexpressed in human MCF7 cells assessed as compound internalization by measuring cellular accumulation at 25 nmol/L after 45 mins by flow cytometry in presence of cis-1-cyclohexyl-4-[4-(2,6-difluorophenyl)cyclohexyl]piperazine; type: cell-based
MCF7 [12] = test: Binding affinity to sigma 2 receptor in human MCF7 cells at 100 nmol/L after 45 mins by FACS analysis in presence of DTG and (+)-pentazocine; type: cell-based
[13] = Drug uptake in perinuclear region of human MCF7 cells at 100 nM after 45 mins by spinning disk confocal microscopy; type: ADME, cell-based; settings: mcf7, 0.75 h, 0.1 µM; method in brief: as §1

Sequence of Sigma non-opioid intracellular receptor 1 (Q60492 whole entry): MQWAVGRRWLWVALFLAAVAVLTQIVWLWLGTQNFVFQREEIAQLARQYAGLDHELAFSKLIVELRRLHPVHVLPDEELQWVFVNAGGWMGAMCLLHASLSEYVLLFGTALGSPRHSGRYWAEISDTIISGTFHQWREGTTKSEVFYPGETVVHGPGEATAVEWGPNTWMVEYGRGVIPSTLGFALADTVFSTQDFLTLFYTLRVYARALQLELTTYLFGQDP

SMILES | Ki [1] [nM] | Ki [2] [nM] | IC50 [3] [nM] | IC50 [4] [nM] | Drug uptake [5] | Activity (MCF7 [6]) | Drug uptake [7] | Drug uptake (MCF7 [8]) | Drug uptake [9] | Drug uptake (MCF7 [10]) | Activity (MCF7 [11]) | Activity (MCF7 [12]) | Drug uptake [13]
O=[N+]([O-])c1ccc(NCCCCCCCCCCOc2cccc3c2CCCC3CCCN2CCN(C3CCCCC3)CC2)c2nonc12 (stereo not given) | 31.2 | 258 |  |  |  |  |  |  |  |  |  |  | 
COc1cccc2c1CCCC2CCCN1CCN(C2CCCCC2)CC1 (stereo not given) |  |  | 1.2 | 4.27 |  |  |  |  |  |  |  |  | 
CN(C)c1ccc2c(c1)C(=O)N(CCCCCCOc1cccc3c1CCCC3CCCN1CCN(C3CCCCC3)CC1)C2=O (stereo not given) | 6.9 | 5.37 |  |  | Active | inactive | Active | Active | Active | Active | inactive | inactive | Active
Nc1ccc2c3c(cccc13)C(=O)N(CCCCCCOc1cccc3c1CCCC3CCCN1CCN(C3CCCCC3)CC1)C2=O (stereo not given) | 6.57 | 156 |  |  | Active | inactive | Active | Active | Active | Active | inactive |  | Active
O=[N+]([O-])c1ccc(NCCCCCCOc2cccc3c2CCCC3CCCN2CCN(C3CCCCC3)CC2)c2nonc12 (stereo not given) |  |  |  |  | Active | inactive | Active | Active | Active | Active | inactive |  | Active
CCN(CC)c1ccc2cc(/C=C/C3=[N+](CCCCCC(=O)NCCCCCCOc4cccc5c4CCCC5CCCN4CCN(C5CCCCC5)CC4)c4ccccc4C3(C)C)c(=O)oc2c1.[Br-] (stereo not given) | 161 | 235 |  |  | Active |  | Active | Active | Active |  |  |  | Active
